# HePTP inhibitor – inhibitors of human HePTP phosphatase, primary screen, biochemical, absorbance, leukemia target; recombinant HePTP phosphatase activity, OD absorbance; inhibition, % at 20 µM; 110,000 compounds, 0.64% hits; AID 521, 2006; in the data active = inhibition above about 50%;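 also: plate controls were vehicle for no effect and reference inhibitor for full effect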
# Target sequence (P35236 whole entry, looked up): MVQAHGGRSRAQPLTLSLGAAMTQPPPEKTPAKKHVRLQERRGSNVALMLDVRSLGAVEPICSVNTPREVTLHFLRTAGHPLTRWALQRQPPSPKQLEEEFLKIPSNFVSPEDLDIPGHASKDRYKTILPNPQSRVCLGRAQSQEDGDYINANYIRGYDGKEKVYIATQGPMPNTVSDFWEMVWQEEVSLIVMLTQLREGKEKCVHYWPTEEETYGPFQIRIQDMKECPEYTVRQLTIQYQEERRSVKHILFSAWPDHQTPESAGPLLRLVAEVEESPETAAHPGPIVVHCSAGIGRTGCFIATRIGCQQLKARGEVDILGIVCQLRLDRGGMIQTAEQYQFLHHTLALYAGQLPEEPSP
# PostGolgi ctrl – growth inhibition of yeast control strain, primary screen, counter-screen for post-Golgi transport modulator project; inhibition, % at 10 µM; efflux-deficient yeast background strain, growth absorbance A615, 16 h; 98,000 compounds, 5% hits; AID 738, 2007
# PLAP act – PLAP enzyme activators, biochemical, luminescence, HTS. 96,000 compounds, 1.2% hits. purified PLAP enzyme, luminescent substrate read-out; active compounds read high. AID 696, 2007. activation fold at 20 µM. Alkaline phosphatase, placental type (Homo sapiens), P05187; in the data active = activation fold above about 2
# tolC growth inh – growth inhibitors of E. coli tolC mutant, primary screen, strain BW25113 ΔtolC::kan, 384-well. OD615. growth inhibition, % at 10 µM (by protocol). 65,000 compounds, 2.2% hits;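 active = growth inhibition at or above a cutoff equal to the mean over every tested compound plus 3 SD, cut at about 60% in these data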;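 also: growth measured after 20 h incubation at 37 °C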
#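 Test system: E. coli BW25113 ΔtolC::kan bacteria | Medium: Kanamycin-containing LB broth (50 µg/mL) | Dosing: One dose of 10 µM final | Times: 20 h incubation with compound, 37 °C | Detection: Optical density read at 615 nm | Read-out basis: Percent growth inhibition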
# E coli WT exp – growth inhibitors of wild-type E. coli, primary screen, strain BW25113, expanded library, OD600; OD600 absorbance; growth inhibition, % at 100 µM; 98,000 compounds, 0.15% hits;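 active = growth inhibition above about 50% at one test dose, limit read from the data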;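 also: growth measured after 20 h incubation at 37 °C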
# PostGolgi yeast – phenotypic screen on post-Golgi transport, primary screen; 98,000 compounds, 0.9% hits; inhibition, % at 10 µM; post-Golgi transport phenotypic cell assay; AID 739, 2007;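 also: yeast cells grown in 1536-well plates; yeast grown about 18 h at 30C before absorbance read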
# * marks the source's active call; other numbers are inactive results; x = not tested or not shown. A selection: hits, their analogues and other compounds. The true share with any hit is near 5.4%. Rule as the data show it, unless noted: active = inhibition above about 30%; inactive = the rest.
SMILES,HePTP inhibitor,PostGolgi ctrl,PLAP act,tolC growth inh,E coli WT exp,PostGolgi yeast
CCOc1ccccc1-n1c(SCC(=O)N2CCOCC2)nnc1-c1ccccn1,5,0,1.4,-25,1,7
Cc1ccc(S(=O)(=O)N2CCCC(C(=O)N3CCCc4ccccc43)C2)cc1 (stereo not given),x,20,0.9,x,-8,0
CCc1ccc(S(=O)(=O)NCCc2csc(-c3ccccc3)n2)s1,x,42*,1.1,93*,-16,16
COc1ccc(/C(C)=N/OCC(=O)Nc2cccc(C(F)(F)F)c2)cc1OC,2,x,x,x,x,x
Cc1occc1C(=O)n1nnc2ccccc21,8,32*,1.2,-6,-3,7
CC(=O)C1=C(O)C(=O)N(CCN2CCNCC2)C1c1ccccc1Cl (stereo not given),4,x,x,x,x,x
COc1ccc(CNCC(CO)C2(c3ccccc3)CCOC(C)(C)C2)cc1 (stereo not given),-4,x,x,x,x,x
CCOc1cc(/C=C2/SC(=S)NC2=O)cc(Br)c1OCc1ccc(F)cc1,40,x,x,x,x,x
Oc1ccccc1NCC(O)Cn1ccc2ccccc21 (stereo not given),5,37*,1.8,55,7,16
Nc1cc(Cl)ccc1C(=O)OCC(=O)NC1CCS(=O)(=O)C1 (stereo not given),x,36*,0.9,x,0,3
CC(=O)NC(CCS(C)(=O)=O)C(=O)Nc1cc(Cl)ccc1Cl (stereo not given),3,32*,1.1,-21,7,-3
COc1ccccc1C(=O)NNC(=O)COc1ccc(C)cc1C,0,x,x,x,x,x
N=c1n(CCN2CCOCC2)c2ccccc2n1CC(=O)c1ccc(Cl)c(Cl)c1,5,0,1.5,80*,-3,-2
N/C(=N\OC(=O)CCC1CCCCC1)c1ccc([N+](=O)[O-])cc1,x,-2,1,x,10,1
COc1cc(C=Nc2ccc(-c3ccc(N=Cc4ccc(OC(C)=O)c(OC)c4)c(C)c3)cc2C)ccc1OC(C)=O,-2,x,x,x,x,x
CC1CCc2nn(CC(=O)NCCC3=CCCCC3)cc2C1 (stereo not given),2,37*,1,8,8,-5
CCCCOC(=O)c1ccc(NS(=O)(=O)c2cc(-c3nnnn3CC)ccc2OC)cc1,-11,11,2.2*,33,4,21
O=C1C(=O)N(c2cccc(Cl)c2)C(c2ccccc2)/C1=C(\O)c1ccccc1 (stereo not given),-1,x,x,x,x,x
O=C(Nc1ccccc1)c1ccccc1NS(=O)(=O)c1ccc(Cl)s1,x,44*,x,x,34,-8
Cc1ccc(Cc2cnc(NC(=O)c3cccs3)s2)cc1,x,41*,1.1,x,-2,10
O=C1CCCc2oc3ccc(NS(=O)(=O)c4ccccc4)cc3c21,1,x,x,x,x,x
COc1ccc(OC)c(N=Cc2c(O)n(-c3ccc(F)cc3)c(=O)[nH]c2=O)c1,6,x,x,x,x,x
S=C(NCc1ccccc1)NC1CC2CCC1C2 (stereo not given),4,x,x,x,x,x
COc1ccc(-c2n[nH]c(C)c2-c2cnn(-c3ccccc3)c2)c(O)c1C,x,50*,1.3,x,-12,-12
O=C(Nc1ccc(Br)cc1)c1ccccc1F,-10,x,x,x,x,x
SMILES,HePTP inhibitor,PostGolgi ctrl,PLAP act,tolC growth inh,E coli WT exp,PostGolgi yeast
Cc1ccc(N2C(=O)/C(=C\c3ccco3)SC2=S)cc1,x,32*,1,x,-8,-6
O=C(CC1(O)C(=O)Nc2ccccc21)c1cccc2ccccc12 (stereo not given),9,x,x,x,x,x
CCCCCOC(=O)CSc1nnc(-c2ccc(Cl)cc2Cl)o1,-25,x,x,x,x,x
CCC(CC)c1nnc(NC(=O)c2c(-c3ccccc3)noc2C)s1,-5,7,1.3,79*,-2,-1
Cc1ccc2oc(-c3ccc(NC(=O)c4cccnc4)cc3O)nc2c1,0,x,x,x,x,x
COC(=O)c1nc2cc(C)ccn2c1F,-10,49*,1,-10,8,-14
Cc1cc2ncn(C3CC(=O)N(Cc4ccccc4)C3=O)c2cc1C (stereo not given),4,40*,0.9,14,1,5
CCOC(=O)c1c(N)sc2c(OC)c(Br)ccc12,3,44*,1.1,100*,4,16
O=C(N/N=C/c1cccc([N+](=O)[O-])c1O)/C(=C\c1ccc2c(c1)OCO2)NC(=O)c1ccccc1,-14,x,x,x,x,x
CCn1c(CSc2nnc(-c3ccoc3C)n2C)nc2cc(S(=O)(=O)N(C)C)ccc21,13,38*,x,-4,-1,-5
Cc1ccc(-n2c(Cc3cccn3C)nnc2SCC(=O)N2CCc3ccccc32)cc1,2,45*,1.3,32,-1,7
CCOC(=O)c1cc(C(C)=O)n2ccccc12,x,13,1,x,7,4
Oc1ccc(/C=N/Nc2cc(-c3ccccc3)nc(-c3ccccc3)n2)cc1,3,x,x,x,x,x
CNc1ccc(C(O)(C(F)(F)F)C(F)(F)F)cc1C(O)(C(F)(F)F)C(F)(F)F,9,11,1,62*,1,-2
CCN(CC)CCCN1CC(O)=C(c2nc3ccccc3s2)C1=N,x,-8,2.2*,x,5,-4
O=C1N=C(N2CCN(c3cccc4ccccc34)CC2)S/C1=C/c1cccs1,x,37*,1.2,x,-8,-5
O=S(=O)(Nc1ccc(S(=O)(=O)N2CCCCC2)cc1)c1ccc(Br)s1,7,12,1.4,84*,0,-2
c1ccc(OCCn2cnc3ccccc32)cc1,4,34*,1,18,9,12
Cc1ccc(-n2c(C)nc3c(cnn3-c3ccc(C)c(C)c3)c2=O)cc1C,x,47*,1.5,x,-3,6
CCOC(=O)C1=C(c2ccccc2)N(C)C(=O)NC1c1ccc(O)c(OC)c1 (stereo not given),4,31*,1.1,-18,4,18
CCC(C)NCCOCCOc1ccc(C)cc1Br (stereo not given),x,37*,1,x,9,-4
Cc1cccc(C(=O)Nc2sc(C)c(-c3ccccc3)c2C#N)c1,x,14,1,x,-21,6
Oc1c(C(c2ccccc2)N2CCc3ccccc3C2)sc2ncnn12 (stereo not given),9,1,x,-2,4,-1
COCc1cc(=O)[nH]c(Nc2nc(C)c3cc(OC)ccc3n2)n1,x,5,2.1*,x,-11,8
FC(F)(F)c1ccc(N2CCOCC2)c(Nc2nc3ccccc3n3cnnc23)c1,2,52*,1.3,-4,5,7
CCOc1ccccc1N1CCN(C(=O)Nc2ccc(F)c(Cl)c2)CC1,8,17,1.1,96*,10,0
O=S(=O)(Nc1ccc(S(=O)(=O)N2CCCCCC2)cc1)c1cccs1,x,-11,1.4,x,-3,-5
COc1cc(NC(=O)c2ccc(F)cc2)cc(OC)c1,1,x,x,x,x,x
O=C(CSc1ncccn1)n1c2c(c3ccccc31)CCCC2,x,51*,1.1,x,-35,-1
O=C(NCCN1CCc2ccccc2C1)Nc1ccc(F)cc1,12,3,1,1,16,-4
